# Experimental data of several laboratories.
# pEC50: −log10 of the molar value.
Structure (SMILES),organism,test,test system,conditions,measurement,value
CCCSc1ccc2nc(NC(=O)OC)[nH]c2c1,Angiostrongylus cantonensis,parasite motility,,"24 h, larva",pEC50,4.97
CN[C@H](CC(C)C)C(=O)N[C@H]1C(=O)N[C@@H](CC(N)=O)C(=O)N[C@H]2C(=O)N[C@H]3C(=O)N[C@H](C(=O)N[C@H](C(=O)O)c4cc(O)cc(O)c4-c4cc3ccc4O)[C@H](O)c3ccc(c(Cl)c3)Oc3cc2cc(c3O[C@@H]2O[C@H](CO)[C@@H](O)[C@H](O)[C@H]2O[C@H]2C[C@](C)(N)[C@H](O)[C@H](C)O2)Oc2ccc(cc2Cl)[C@H]1O,Micrococcus luteus,"microbial growth, broth dilution",ATCC4698,,MIC,0.34 µM
CCCS(=O)(=O)Oc1ccc(C=NNC(=O)CSc2nc3ccc(Cl)cc3c(=O)n2-c2ccccc2)cc1,Staphylococcus aureus,"microbial growth, well diffusion",MRSA,20 µg/mL,inhibition zone,2 mm
CC(=O)c1sc(N/N=C/c2c(-c3ccccc3)nc3ncccn23)nc1C,Escherichia coli,"microbial growth, well diffusion",ATCC25922,100 µg/mL,inhibition zone,14 mm
CC1(C)S[C@@H]2[C@H](NC(=O)[C@H](N)c3ccccc3)C(=O)N2[C@H]1C(=O)O,Micrococcus luteus,"microbial growth, broth dilution",ATCC4698,43 h,MIC,0.5 mg/L
C=C[C@]1(C)C[C@@H](OC(=O)CS[C@@H]2C[C@H]3CC[C@@H](C2)N3C)[C@]2(C)[C@H](C)CC[C@]3(CCC(=O)[C@H]32)[C@@H](C)[C@@H]1O,Staphylococcus aureus,microbial growth,MSSA,clinical isolate,MIC90,0.0625 mg/L
OC(Cn1cncn1)(Cn1cncn1)c1ccc(F)cc1F,Alternaria solani,"microbial growth, broth dilution",,,MIC,16 mg/L
O=C(O)c1cn(C2CC2)c2cc(N3CCNCC3)c(F)cc2c1=O,Escherichia coli,"microbial growth, well diffusion",ATCC25922,100 µg/mL,inhibition zone,35 mm
CN[C@H](CC(C)C)C(=O)N[C@H]1C(=O)N[C@@H](CC(N)=O)C(=O)N[C@H]2C(=O)N[C@H]3C(=O)N[C@H](C(=O)N[C@H](C(=O)O)c4cc(O)cc(O)c4-c4cc3ccc4O)[C@H](O)c3ccc(c(Cl)c3)Oc3cc2cc(c3O[C@@H]2O[C@H](CO)[C@@H](O)[C@H](O)[C@H]2O[C@H]2C[C@](C)(N)[C@H](O)[C@H](C)O2)Oc2ccc(cc2Cl)[C@H]1O,Micrococcus luteus,"microbial growth, broth dilution",DSM1790,,MIC,0.17 µM
